Entries after “also recorded” stand apart in the source; their conditions may differ.
Experiments:
danio rerio TRPN1 = danio rerio TRPN1 (Danio rerio, UniProt Q7T1G6); assay type: cell-based; settings: for Emax: HEK293, read-out: Max % Activation (Control); for activity against TRPN1: compounds tested from powders
Summary of the method: (§1)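 HEK293 lines stably expressed YFP-fused human TRPML3 or zebrafish TRPN1 (G418 0.8 mg/ml, twice subcloned) and were plated at 1,500 cells/well for 23 h at 37 °C. After Fluo-8 loading (1 h 37 °C, 30 min RT), a 5 s basal read and 120 s post-addition read were taken. Max/basal ratios were normalized to DMSO and carbachol (87 µM).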

TRPML3 [1] = target: T1, TRPML3 (Homo sapiens, UniProt Q8TDD5); test: Fura-2 calcium imaging, HEK293 cells transiently expressing TRPML3; assay type: cell-based; settings: for ⊗F340/F380 (TRPML3): 10 µM compound, mean ±SEM (n≥3); for kinetics of intracellular calcium increase: TRPML3-transfected HEK293 cells
T1 sequence (Q8TDD5 1-553): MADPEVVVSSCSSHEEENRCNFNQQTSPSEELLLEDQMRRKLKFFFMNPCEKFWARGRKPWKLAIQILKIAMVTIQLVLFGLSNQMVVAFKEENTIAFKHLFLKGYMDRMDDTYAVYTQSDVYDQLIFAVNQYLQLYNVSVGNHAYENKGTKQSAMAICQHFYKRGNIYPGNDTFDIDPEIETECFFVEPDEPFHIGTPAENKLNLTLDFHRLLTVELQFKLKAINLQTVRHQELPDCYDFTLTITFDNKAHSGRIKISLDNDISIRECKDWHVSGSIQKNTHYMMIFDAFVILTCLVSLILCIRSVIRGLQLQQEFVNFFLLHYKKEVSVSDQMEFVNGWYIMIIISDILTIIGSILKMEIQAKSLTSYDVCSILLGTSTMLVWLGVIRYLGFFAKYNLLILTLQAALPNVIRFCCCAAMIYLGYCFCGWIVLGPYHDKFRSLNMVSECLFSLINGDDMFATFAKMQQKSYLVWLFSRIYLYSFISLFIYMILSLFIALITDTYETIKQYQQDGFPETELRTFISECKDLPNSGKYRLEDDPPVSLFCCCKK
Summary of the method: (§2)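 HEK293 cells were transiently transfected (Genejammer) with the human channel construct or YFP control and measured 24 h later. Cells on glass coverslips were loaded with 4 µM fura-2-AM in bath solution (mM: 138 NaCl, 6 KCl, 2 MgCl2, 2 CaCl2, 10 HEPES, 5.5 D-glucose; pH 7.4). Compounds were applied at 10 µM and the F340/F380 ratio recorded. Values are mean ± SEM, n≥3.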

TRPML3 [2] = target: T1, TRPML3; assay type: cell-based; settings: HEK293, read-out: Max % Activation (TRPML3)
Summary of the method: as §1

[3] = test system: YFP-expressing HEK293 cells; test: Whole-cell patch-clamp, YFP-expressing HEK293 cells; assay type: cell-based; settings: current density at −80 mV, mean ±SEM (n≥3)
Summary of the method: (§3)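 Whole-cell patch clamp was done on HEK293 cells 24 h after transient transfection with human TRPML3 or YFP; constitutively active TRPML3(A419P) cells served as positive control. Bath solution (mM): 138 NaCl, 5.4 KCl, 2 MgCl2, 2 CaCl2, 10 HEPES, 10 d-glucose; pH 7.4. Pipette solution (mM): 140 CsCl, 10 HEPES, 3 ATP-Na, 1 BAPTA, 2 MgCl2; pH 7.2. Compounds at 10 µM were perfused. Capacitance-normalized current at −80 mV is reported as mean ± SEM, n≥3.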

TRPML3 [4] = target: T1, TRPML3; test: Whole-cell patch-clamp, HEK293 cells transiently transfected with TRPML3; assay type: cell-based; settings: for nA/pF (-80 mV) (TRPML3): current density at −80 mV, 10 µM in standard bath solution, mean ±SEM (n≥3); for average current density relative to constitutively active TRPML3 A419P: whole-cell, −80 mV
Summary of the method: as §3

TRPML3 [5] = target: T1, TRPML3; test: Whole-cell patch-clamp with intracellular application; assay type: cell-based
TRPML3 [6] = target: T1, TRPML3; test: Excised; assay type: cell-based; settings: patches held at −80 mV
TRPML1(NC) = TRPML1(NC) (Homo sapiens, UniProt Q9GZU1); test: Fura-2 calcium imaging, HEK293 cells expressing TRPML1; assay type: cell-based; settings: 10 µM, plasma membrane-localized TRPML1 variant
Chain of TRPML1(NC) (Q9GZU1 17-572 limits assumed): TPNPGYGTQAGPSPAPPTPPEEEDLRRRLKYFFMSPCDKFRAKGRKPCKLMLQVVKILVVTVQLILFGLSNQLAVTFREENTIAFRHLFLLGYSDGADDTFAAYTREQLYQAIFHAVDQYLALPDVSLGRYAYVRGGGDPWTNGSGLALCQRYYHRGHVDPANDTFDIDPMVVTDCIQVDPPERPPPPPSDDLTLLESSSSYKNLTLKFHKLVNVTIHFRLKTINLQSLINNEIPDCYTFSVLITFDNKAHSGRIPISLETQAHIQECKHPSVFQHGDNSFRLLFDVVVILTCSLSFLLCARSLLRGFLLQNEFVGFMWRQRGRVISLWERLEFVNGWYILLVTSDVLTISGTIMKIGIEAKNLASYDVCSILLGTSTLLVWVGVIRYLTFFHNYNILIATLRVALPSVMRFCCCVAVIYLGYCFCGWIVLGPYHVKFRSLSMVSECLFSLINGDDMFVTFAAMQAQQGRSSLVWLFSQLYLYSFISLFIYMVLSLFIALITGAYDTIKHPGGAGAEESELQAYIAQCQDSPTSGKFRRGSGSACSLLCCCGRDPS
Summary of the method: as §2

[7] = target: T2, TRPML3 coexpressed with TRPML1 (Homo sapiens, UniProt Q8TDD5); test: Calcium imaging, HEK293 cells coexpressing TRPML3 with TRPML1; assay type: cell-based; settings: 10 µM
T2 sequence (Q8TDD5 1-553): T1 sequence (Q8TDD5 1-553)
Summary of the method: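 Human TRPML3 and TRPML1 were transiently coexpressed in HEK293 cells (Genejammer) and imaged 24 h post-transfection. Cells on glass coverslips were loaded with 4 μM fura-2-AM in bath solution (mM: 138 NaCl, 6 KCl, 2 MgCl₂, 2 CaCl₂, 10 HEPES, 5.5 D-glucose, pH 7.4) and read on a monochromator imaging system. Test compound was 10 μM. Mean ± SEM, n≥3 independent experiments, 20–30 cells each.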

cochlear hair cells = test: Recording from acutely isolated cochlear hair cells; assay type: cell-based, rat; settings: up-to 100 µM; in SBS, SN-2 also in ELS
TRPML2 = target: T3, TRPML2 (Homo sapiens, UniProt Q8IZK6); test: Fura-2 calcium imaging, HEK293 cells expressing TRPML2; assay type: cell-based; settings: 10 µM
T3 sequence (Q8IZK6 1-566): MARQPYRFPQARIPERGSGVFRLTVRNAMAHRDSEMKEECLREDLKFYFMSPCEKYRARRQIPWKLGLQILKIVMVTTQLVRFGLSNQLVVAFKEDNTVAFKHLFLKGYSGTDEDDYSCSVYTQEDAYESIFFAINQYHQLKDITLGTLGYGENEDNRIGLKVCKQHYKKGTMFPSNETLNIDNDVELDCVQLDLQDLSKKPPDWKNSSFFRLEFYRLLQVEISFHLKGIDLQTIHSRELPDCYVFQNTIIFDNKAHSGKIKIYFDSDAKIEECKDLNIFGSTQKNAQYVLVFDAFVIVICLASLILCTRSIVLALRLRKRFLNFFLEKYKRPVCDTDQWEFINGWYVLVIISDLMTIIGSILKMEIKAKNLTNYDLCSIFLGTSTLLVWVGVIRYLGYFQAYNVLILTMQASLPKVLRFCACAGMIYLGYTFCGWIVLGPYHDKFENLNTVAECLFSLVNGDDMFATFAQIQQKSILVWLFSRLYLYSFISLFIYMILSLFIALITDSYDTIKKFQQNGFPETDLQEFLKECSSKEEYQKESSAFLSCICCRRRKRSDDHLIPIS
Summary of the method: as §2

[8] = test system: YFP-expressing HEK293 cells; test: Fura-2 calcium imaging, YFP-expressing HEK293 cells; assay type: cell-based; settings: mean ±SEM (n≥3)
Summary of the method: as §2

TRPML3 [9] = assay type: cell-based; settings: 10 µM compound; ELS 2 mM Na+, 150 mM K+
Summary of the method: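 Whole-cell recordings used HEK293 cells expressing TRPML3 with 100% series-resistance compensation. Pipette solution (mM): 140 CsCl, 10 HEPES, 3 ATP-Na, 1 BAPTA, 2 MgCl2; pH 7.2. Compound at 10 µM was perfused in endolymph-like solution (mM: 2 NaCl, 150 KCl, 0.25 CaCl2, 10 HEPES, 10 glucose; pH 7.4) or in standard bath. Inward current at −80 mV was normalized to capacitance.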

[10] = target: T4, TRPML3 coexpressed with dynamin (Homo sapiens, UniProt Q8TDD5); test: Calcium imaging, HEK293 cells coexpressing wild type dynamin with TRPML3; assay type: cell-based; settings: compared to control experiments
T4 sequence (Q8TDD5 1-553): T1 sequence (Q8TDD5 1-553)
Summary of the method: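 HEK293 cells were transiently cotransfected (Genejammer) with wild-type dynamin and TRPML3 and imaged 24 h later. Cells on glass coverslips were loaded with 4 µM fura-2-AM in bath solution (mM: 138 NaCl, 6 KCl, 2 MgCl2, 2 CaCl2, 10 HEPES, 5.5 D-glucose; pH 7.4). Responses to activators were compared with control transfections.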

Chain of danio rerio TRPN1 (Q7T1G6 1-1614): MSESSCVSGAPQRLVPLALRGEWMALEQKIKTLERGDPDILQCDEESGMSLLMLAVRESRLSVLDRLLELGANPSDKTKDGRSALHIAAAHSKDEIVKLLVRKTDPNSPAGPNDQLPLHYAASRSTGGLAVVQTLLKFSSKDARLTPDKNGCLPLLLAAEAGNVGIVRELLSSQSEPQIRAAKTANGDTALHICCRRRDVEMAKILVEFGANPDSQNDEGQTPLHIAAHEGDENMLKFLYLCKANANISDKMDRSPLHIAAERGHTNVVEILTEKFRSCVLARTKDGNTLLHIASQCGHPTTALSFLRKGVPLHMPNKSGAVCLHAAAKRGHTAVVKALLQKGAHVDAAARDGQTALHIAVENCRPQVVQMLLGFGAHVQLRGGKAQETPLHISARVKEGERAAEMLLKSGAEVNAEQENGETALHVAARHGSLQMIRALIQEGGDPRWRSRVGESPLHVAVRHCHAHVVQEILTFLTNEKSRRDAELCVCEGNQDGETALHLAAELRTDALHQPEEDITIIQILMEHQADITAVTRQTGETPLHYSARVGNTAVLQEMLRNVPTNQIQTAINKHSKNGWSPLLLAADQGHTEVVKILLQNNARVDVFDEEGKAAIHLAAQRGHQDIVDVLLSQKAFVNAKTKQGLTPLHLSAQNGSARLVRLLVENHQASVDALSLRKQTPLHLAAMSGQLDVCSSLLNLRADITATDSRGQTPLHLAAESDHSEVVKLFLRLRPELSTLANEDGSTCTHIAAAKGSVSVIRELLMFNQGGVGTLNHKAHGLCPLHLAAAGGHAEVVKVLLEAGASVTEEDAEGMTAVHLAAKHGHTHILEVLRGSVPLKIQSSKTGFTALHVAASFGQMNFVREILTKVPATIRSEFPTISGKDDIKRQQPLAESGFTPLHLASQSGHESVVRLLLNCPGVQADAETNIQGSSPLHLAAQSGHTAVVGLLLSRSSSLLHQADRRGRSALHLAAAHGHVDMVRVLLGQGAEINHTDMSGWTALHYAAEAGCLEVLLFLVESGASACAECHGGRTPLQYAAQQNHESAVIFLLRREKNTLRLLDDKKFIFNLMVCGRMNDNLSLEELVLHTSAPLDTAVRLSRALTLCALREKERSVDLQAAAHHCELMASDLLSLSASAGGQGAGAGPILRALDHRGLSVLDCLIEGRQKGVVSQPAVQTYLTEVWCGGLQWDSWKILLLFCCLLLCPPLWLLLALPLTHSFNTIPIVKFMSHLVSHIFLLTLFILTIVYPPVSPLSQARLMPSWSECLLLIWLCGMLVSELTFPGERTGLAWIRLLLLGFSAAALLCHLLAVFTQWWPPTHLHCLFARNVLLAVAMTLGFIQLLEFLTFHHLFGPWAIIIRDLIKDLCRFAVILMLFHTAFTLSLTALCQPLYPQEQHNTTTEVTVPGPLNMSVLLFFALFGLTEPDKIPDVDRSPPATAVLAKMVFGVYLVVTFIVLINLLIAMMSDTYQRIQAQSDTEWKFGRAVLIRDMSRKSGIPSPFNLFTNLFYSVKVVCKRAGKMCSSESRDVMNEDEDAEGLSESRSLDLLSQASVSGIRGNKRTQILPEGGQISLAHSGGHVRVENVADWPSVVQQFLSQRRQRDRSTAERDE

Structure (SMILES)	EC50 (danio rerio TRPN1)	Emax (danio rerio TRPN1)	⊗F340/F380 (TRPML3) (TRPML3 [1])	Emax (TRPML3 [2])	nA/pF (-80 mV) (Control) [3]	nA/pF (-80 mV) (TRPML3) (TRPML3 [4])	cell membrane permeability (TRPML3 [5]; inferred from intracellular infusion experiment)	response to intracellular application (infusion) (TRPML3 [5]; whole-cell, −80 mV)	TRPML3 activity in excised patches (TRPML3 [6])	activation of mutant TRPML1(NC) isoform (TRPML1(NC))	average current density relative to constitutively active TRPML3 A419P (TRPML3 [4])	calcium imaging response when TRPML1 was coexpressed with TRPML3 [7]	activity against TRPN1 (danio rerio TRPN1)	kinetics of intracellular calcium increase (TRPML3 [1])	TRPML3 channel activity in cochlear hair cells (cochlear hair cells)	response in HEK293 cells expressing TRPML2 (TRPML2)	⊗F340/F380 (Control) [8]	increase in current densities, compound + ELS vs ELS alone or compound in SBS (TRPML3 [9])	response when wild type dynamin coexpressed with TRPML3 in HEK293 cells [10]
CCCC(=O)Oc1c(S(=O)(=O)c2ccc(C)cc2)c(C)nn1C(C)(C)C [SF-71, [2-tert-butyl-5-methyl-4-(4-methylphenyl)sulfonylpyrazol-3-yl] butanoate]	> 29.9 µM	2 ± 1%	0.75 ±0.06	85 ± 8%	−0.012 ±0.006 nA/pF	−0.08 ±0.02 nA/pF	–	–	–	–	–	–	–	–	–	–	–	–	–
O=S(=O)(Nc1ccccc1N1CCCCC1)c1ccc(Cl)s1 [SF-22, 5-chloro-N-(2-piperidin-1-ylphenyl)thiophene-2-sulfonamide]	> 29.9 µM	1%	1.00 ±0.07	156 ± 16%	–	−0.24 ±0.06 nA/pF	not cell permeable	did not elicit a response when infused into the cells	markedly increased TRPML3 activity	able to activate this channel; also recorded: can be activated by compound SF-22	comparable to average current densities obtained from cells expressing the constitutively active varitint-waddler mutant isoform A419P	strong reduction of the calcium imaging responses	–	–	–	–	–	–	–
CC1=CC(C)(C)N(C(=O)CN2C(=O)c3ccccc3C2=O)c2ccccc21 [SF-51, 2-[2-oxo-2-(2,2,4-trimethylquinolin-1-yl)ethyl]isoindole-1,3-dione]	> 29.9 µM	47 ± 3%	0.78 ±0.03	175 ± 18%	−0.016 ±0.008 nA/pF	−0.41 ±0.10 nA/pF	–	–	–	–	Stronger responses	–	significant activity against TRPN1	slowest kinetics	–	–	–	–	–
O=S(=O)(NC1CCCCC1N1CCOCC1)c1ccc(Cl)cc1 (stereo not shown) [SF-21, 4-chloro-N-(2-morpholin-4-ylcyclohexyl)benzenesulfonamide]	14.2 ± 2.03 µM	61 ± 2%	1.38 ±0.10	200 ± 7%	–	−0.55 ±0.08 nA/pF	–	–	–	–	Stronger responses	strong reduction of the calcium imaging responses	significant activity against TRPN1	much more rapid increase than the other compounds	Neither compound at concentrations of up-to 100 µM, with or without endolymph-like extracellular solution, elicited TRPML3 channel activity	elicited responses	0.033 ±0.008	–	–
Cc1ccc(S(=O)(=O)Nc2ccccc2-c2ccccc2)cc1 [SF-24, 4-methyl-N-(2-phenylphenyl)benzenesulfonamide]	> 29.9 µM	2%	0.51 ±0.05	86 ± 7%	–	−0.02 ±0.01 nA/pF	–	–	–	–	–	–	–	–	–	–	0.016 ±0.023	≤ 10 fold	reduction in response
